Assay results from different studies.
Compare with care: the assays were run in different laboratories.
Target: Dual specificity tyrosine-phosphorylation-regulated kinase 3 (DYRK3, Homo sapiens, UniProt O43781)
Effect on: enzyme activity
Action: inhibitor
One construct used (O43781 1-588): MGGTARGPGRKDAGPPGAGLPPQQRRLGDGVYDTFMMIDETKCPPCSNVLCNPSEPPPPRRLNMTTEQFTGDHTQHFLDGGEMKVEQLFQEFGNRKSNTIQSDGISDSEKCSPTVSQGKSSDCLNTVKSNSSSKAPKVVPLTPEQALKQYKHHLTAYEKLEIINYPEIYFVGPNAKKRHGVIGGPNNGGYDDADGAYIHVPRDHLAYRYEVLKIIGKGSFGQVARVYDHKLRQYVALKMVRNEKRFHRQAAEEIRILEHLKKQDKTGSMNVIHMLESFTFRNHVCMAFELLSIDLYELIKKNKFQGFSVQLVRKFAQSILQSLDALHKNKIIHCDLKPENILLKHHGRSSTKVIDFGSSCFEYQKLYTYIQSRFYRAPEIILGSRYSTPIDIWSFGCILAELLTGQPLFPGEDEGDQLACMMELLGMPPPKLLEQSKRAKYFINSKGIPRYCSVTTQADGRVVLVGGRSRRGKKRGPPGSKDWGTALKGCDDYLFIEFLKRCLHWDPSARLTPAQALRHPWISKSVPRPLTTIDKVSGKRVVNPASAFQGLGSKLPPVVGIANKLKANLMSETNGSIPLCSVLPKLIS

Compound	method	concentration	remaining activity
COc1cc(Nc2cnc(C#N)c(O[C@H](C)CN(C)C)n2)ncc1-c1cnn(C)c1	radiometric	10 µM	79%
COc1cc(Cl)c(C(=O)N[C@@H](CN[C@H]2CC[C@@H](N)CC2)Cc2ccc(C#N)cc2)cc1-c1ccc(CN[C@H](C)c2ccc(C)cc2)o1	–	1 µM	99%
O=C(O)c1ccc2c(c1)nc(Nc1ccccc1)c1ncncc12	radiometric	1 µM	22%
Cc1sc(C(=O)NC2COC2)cc1-n1cc(NC(=O)Nc2c(F)cccc2Cl)cn1	–	10 µM	101%
Nc1nc(NC2CCCCC2)sc1C(=O)c1ccccc1	–	10 µM	57%
CC(C)(C)c1nc(-c2cccc(NS(=O)(=O)c3c(F)cccc3F)c2F)c(-c2ccnc(N)n2)s1	radiometric	1 µM	91%
O=C(O)c1ccc2c(c1)nc(Nc1ccc(F)c(Cl)c1)c1ccncc12	radiometric	1 µM	1%
CC(C)(C)C(=O)c1sc(NC2CCCCC2)nc1N	–	10 µM	96%
O=C(O)c1ccc2c(c1)nc(Nc1ccc3ccccc3c1)c1ncncc12	radiometric	1 µM	0%
CC(C)(C)c1nc2c(s1)c1nc(N)ncc1c1ccc(NS(=O)(=O)c3c(F)cccc3F)c(F)c12	radiometric	1 µM	83%
Cn1c(=O)n(-c2ccc(C(C)(C)C#N)cc2)c2c3cc(-c4cnc5ccccc5c4)ccc3ncc21	–	10 µM	56%
CC(C)(O)[C@H]1CC[C@H](Nc2ccc3ncc(-c4cccc(C(F)(F)F)c4)n3n2)CC1	–	1 µM	63.6%
O=C(O)c1ccc2c(c1)nc(Nc1ccccc1Cl)c1ncncc12	radiometric	1 µM	66%
O=C(Nc1cnn(-c2csc(C(=O)NC3COC3)c2)c1)Nc1c(F)cccc1Cl	–	5 µM	99.2%
N#Cc1cccc(Nc2nc3cc(C(=O)O)ccc3c3cncnc23)c1	radiometric	1 µM	15%
FC(F)c1nc2ccccc2n1-c1nc(N2CCOCC2)nc(N2CCOCC2)n1	–	10 µM	87%
